Screening data (PubChem)
The list is not random: actives were taken first. Their share in the collection is about 4.9%.
STAT3 blocker: inhibitors of IL-6 induced STAT3 signaling. U3A cells, IL-6 STAT3-luciferase reporter, luminescence; host cell line lacks STAT1. inhibition, % at 5.5 µM. 0.89% of 190,000 active;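 active means inhibition above the mean inhibition across all screened compounds plus 3 SD, cut at about 44% in these data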;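 further: 0% = DMSO only wells and 100% = 100 µM nifuroxazide control wells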
STAT1 act-1: STAT1 signaling activation; AID 932; NIH 3T3 STAT1-luciferase reporter, IFN-gamma, luminescence; 100% = IFN-gamma alone, no compound; activation (% of control), % at 5.5 µM; 2.6% of 200,000 active;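 active means activation above the screen-wide mean activation plus 3 SD, cut at about 130% in these data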;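 further: raw ratio to IFN-gamma control signal so 100% means no change and 0% no light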
STAT3 act-1: STAT3 signaling activation | U3A cells, IL-6 STAT3-luciferase reporter, luminescence; 100% = signal with IL-6 EC80 alone | activation (% of control), % at 5.6 µM | 0.91% of 190,000 active;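 active means activation above the screen-wide mean of compound activation plus 3 SD, cut at about 130% in these data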;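 further: 0% = background luminescence of wells with medium and substrate only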
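Material: STAT3-luciferase reporter U3A cells; Probe or stimulus: IL-6 (33 ng/mL); Incubation: compound pre-incubation 1 h before IL-6, then 6 h stimulation at 37 °C; Technique: luminescence from STAT3-driven luciferase reporter; Evaluation: % activation versus median of IL-6-stimulated wells; Controls: IL-6-only high control.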
STAT1 blocker: reduces IFN-gamma driven STAT1 reporter signal. NIH 3T3 STAT1-luciferase reporter, luminescence. inhibition, % at 5.5 µM. 0.35% of 200,000 active. AID 920;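 active means inhibition above a set limit, the mean inhibition across all tested compounds plus 3 SD, cut at about 34% in these data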;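 further: 0% = IFN-gamma with DMSO and 100% = IFN-gamma with 300 µM nifuroxazide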
APP 5'UTR act: activates APP 5'UTR luciferase reporter | activation, % at 2 µM | SH-SY5Y APP 5'UTR luciferase reporter, luminescence; zero percent = DMSO vehicle wells | 1% of 190,000 active;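 active means activation above a set limit, based on mean plus 3 SD of controls, cut at about 140% in these data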
NF-kB neuron act: NF-kB expression increase, human neuronal cells; NF-kB reporter expression; hits give high values; 1.6% of 190,000 active; fold change at 12.5 µM; in the data active means fold change above about 3.3
STAT3 act-2: confirmation of STAT3 signaling activators | shares compounds with STAT3 act-1 | AID 1267 | potentiation (% of control), % at 5.7 µM | 64% of 1,200 active | U3A STAT3-luciferase reporter, IL-6 potentiation, luminescence; U3A cells lack STAT1; 100 means same as IL-6 alone;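 active means percent activation of the STAT3 luciferase reporter above a set limit taken from the earlier primary screen, cut at about 130% in these data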;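 further: 0% = background signal of medium plus substrate and 100% = median of IL-6 with DMSO wells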
NFkB act 2: activates NF-kappaB, counter-screen to STAT3 activators; shares compounds with STAT3 act-1; human cells, NF-kappaB reporter activation; activation (% of control), % at 5.7 µM; 11% of 1,200 active; AID 1309; in the data active means activation above about 120%;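 further: reporter induced by TNF-alpha stimulation; 100% = median of stimulated DMSO wells and 0% = no signal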
STAT1 act-2: counter-screen for STAT3 activators: STAT1 activation | NIH 3T3 STAT1-luciferase reporter, IFN-gamma, luminescence | 13% of 1,200 active | activation (% of control), % at 5.7 µM | shares compounds with STAT3 act-1 | AID 1318;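 active means activation above the solvent-only control well mean plus 3 SD, set per screening run, cut at about 120% in these data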;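 further: 100% = IFN-gamma with DMSO median signal so 100% means no change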
* = called active by the depositor; · = no result shown.

SMILES	STAT3 blocker	STAT1 act-1	STAT3 act-1	STAT1 blocker	APP 5'UTR act	NF-kB neuron act	STAT3 act-2	NFkB act 2	STAT1 act-2
Cn1ncc(Br)c1C(=O)Nc1c(F)c(F)cc(F)c1F	-42	122	139*	-41	-3	1.4	137*	115	148*
COc1cc(-c2nc3ccccc3s2)ccc1O	-48	104	141*	-4	48	2.7	135*	94	121*
CCOc1ccc2nc(NC(=O)c3cnc(C)cn3)sc2c1	27	112	78	-13	12	1.2	·	·	·
CCc1nnc(NC(=O)c2cc(S(=O)(=O)N3CCOCC3)ccc2N2CCCCC2)s1	-7	105	106	-4	-10	1.1	·	·	·
CC(=O)Nc1ccc(S(=O)(=O)NCCSCc2ccc(Cl)cc2Cl)cc1	38	93	70	8	2	0.79	·	·	·
COC(=O)c1sccc1NC(=O)Nc1cccc(F)c1	-43	127	150*	-29	4	0.8	131	121*	135*
CC(=O)Nc1ccc(S(=O)(=O)Nc2nc3ccc(C)cc3s2)cc1	8	104	96	-5	5	1.1	·	·	·
O=C(NC(=S)NCCC1=CCCCC1)c1cccnc1	8	99	96	-1	-6	1.4	·	·	·
N#Cc1c(C(F)(F)F)cc(C2CC2)nc1N1CCCC1	-59	90	148*	11	15	0.96	122	101	98
CCS(=O)(=O)Nc1c(C(=O)OC)[nH]c2ccccc12	-42	86	139*	15	6	1.2	119	97	92
Cn1c(Cn2c(=O)sc3ccccc32)nnc1SCC(=O)NCCc1ccccc1	3	106	98	-5	9	0.98	·	·	·
Cn1c(-c2ccc(N)cc2)nc2ccccc21	9	109	97	-9	47	2	·	·	·
Cc1ccccc1C1c2[nH]c3ccccc3c2CCN1CCCn1cccn1 (stereo unspecified)	-51	92	152*	6	-16	0.96	148*	104	90
COc1ccccc1C(=O)NNC(=S)Nc1ccccc1	-34	94	139*	5	18	1.4	146*	102	92
CC1=NN(c2ccccc2)C(=O)C1N=Nc1ccc(C)cc1 (stereo unspecified)	-25	111	136*	-13	11	1.1	121	106	108
CC(C)S(=O)(=O)N1CCCC(C(=O)c2cccc(Cl)c2)C1 (stereo unspecified)	8	96	98	4	-2	1	·	·	·
O=[N+]([O-])c1cc(Cl)cc(/C=N/Nc2nc3ccccc3s2)c1O	-29	113	128	-17	22	1	·	·	·
CCn1c(C(=O)Nc2ccsc2C(=O)OC)cc2sc(Cl)cc21	-75	97	165*	3	0	1.1	138*	106	93
Cc1ccc2[nH]c(C)c(/C=N/Nc3nc4ccccc4s3)c2c1	-40	106	139*	-7	90	0.72	134*	104	101
O=C(CSc1ncnc2ccccc12)N1CCCC1	1	108	107	-9	23	1.9	·	·	·
Cc1c(C#N)c2ccccc2n1CC(=O)O	-63	94	159*	6	5	1.1	161*	102	108
CN=c1scc(-c2c[nH]c3ccccc23)n1C	-35	92	138*	8	-5	1	137*	104	99
Cc1cc(C(=O)CN2C(=O)C(=O)N(Cc3ccccc3)C2=O)c(C)n1-c1ccccc1F	-4	103	104	-2	33	0.88	·	·	·
Cc1ccc(C(=O)N2CCc3ccccc32)cc1	-33	115	131	-20	23	1.5	·	·	·
CC1=C(C)C(=O)C(N2CCOCC2)=CC1=O	-58	110	143*	-11	3	0.95	139*	100	104
SMILES	STAT3 blocker	STAT1 act-1	STAT3 act-1	STAT1 blocker	APP 5'UTR act	NF-kB neuron act	STAT3 act-2	NFkB act 2	STAT1 act-2
COc1cc2c(cc1OC)-c1cc(N3CCCc4ccccc43)nc(=O)n1CC2	-52	97	149*	3	-12	0.63	133*	103	96
O=C(CCCCn1c(=S)[nH]c2ccsc2c1=O)NCc1ccc2c(c1)OCO2	2	97	103	3	-2	1.2	·	·	·
COc1ccc(-c2csc(Nc3ccc(C)cn3)n2)cc1OC	17	122	89	-24	31	1.2	·	·	·
O=C(Nc1ccccc1O)c1csc2c1CCCC2	-55	105	151*	-8	79	2.2	149*	118	97
COCc1ccc(CN2CCCC(CO)(Cc3ccccc3)C2)o1 (stereo unspecified)	-4	90	105	9	-20	1.6	·	·	·
CCn1c(N2CCN(CC(=O)c3c[nH]c4ccccc34)CC2)nc2c1c(=O)[nH]c(=O)n2C	-47	93	142*	8	9	1	137*	110	98
Cc1ccc(C)c(NC(=O)C(Sc2nnc(-c3cccs3)o2)c2ccccc2)c1 (stereo unspecified)	9	101	92	-1	8	1.1	·	·	·
Cn1c(-[n+]2c(-c3ccccc3)cc(-c3ccccc3)cc2-c2ccccc2)nc2c([N+](=O)[O-])cccc21	-53	90	151*	11	2	0.74	147*	104	98
CCOc1cc(-c2ccc(N)c(OCC)c2)ccc1N	-61	98	155*	2	-7	0.96	136*	102	98
COc1ccc(S(=O)(=O)CCC(=O)NCCc2ccc(C)cc2)cc1	7	96	100	4	-5	1.4	·	·	·
C/C(=N\NC(=O)c1ccccc1)c1cccc(Br)c1	18	117	88	-20	62	1.8	·	·	·
Cc1c(NC(=O)COC(=O)c2cc3c4ccccc4n(C)c3s2)c(=O)n(-c2ccccc2)n1C	-68	97	158*	4	16	0.77	136*	102	96
COCCSc1ccccc1C(=O)NCCc1ccccc1	-48	97	138*	3	-7	0.97	149*	106	97
CSc1ccccc1C(=O)Nc1ccc2c(c1)OCCO2	0	104	98	-4	12	1.4	·	·	·
CSc1cccc(NC(=S)N2CCC(N(C)C3CCCC3)CC2)c1	-2	110	104	-11	12	1.2	·	·	·
